# The source made the active and inactive calls. Unless noted, no stated cut-off is given here; in the data, active means inhibition above about 30%; inactive means the rest.
# How the values were obtained:
# [1] = Her2 expression decrease, cell viability multiplex – SKBR3 breast tumor cells, AlphaScreen, ATP viability, primary screen (AID 461;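 active means Her2 level under about 52% in both replicate screens, with viability over 70% of control, limit read from the data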;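 on Her2 level: lower value means less Her2 protein in the cells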;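 on viability: percent of carrier control wells set as 100% viability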); details: SKBR3 Her2 protein level, 18-24 h, measured here: SKBR3 viability, ATP luminescence, at 10 µM
# [2] = target: Receptor tyrosine-protein kinase erbB-2 (Homo sapiens) (UniProt P04626); experiment: as above; details: 18-24 h, at 10 µM, stronger effect = lower value
# Sequence of Receptor tyrosine-protein kinase erbB-2 (Homo sapiens) (P04626 whole entry, looked up): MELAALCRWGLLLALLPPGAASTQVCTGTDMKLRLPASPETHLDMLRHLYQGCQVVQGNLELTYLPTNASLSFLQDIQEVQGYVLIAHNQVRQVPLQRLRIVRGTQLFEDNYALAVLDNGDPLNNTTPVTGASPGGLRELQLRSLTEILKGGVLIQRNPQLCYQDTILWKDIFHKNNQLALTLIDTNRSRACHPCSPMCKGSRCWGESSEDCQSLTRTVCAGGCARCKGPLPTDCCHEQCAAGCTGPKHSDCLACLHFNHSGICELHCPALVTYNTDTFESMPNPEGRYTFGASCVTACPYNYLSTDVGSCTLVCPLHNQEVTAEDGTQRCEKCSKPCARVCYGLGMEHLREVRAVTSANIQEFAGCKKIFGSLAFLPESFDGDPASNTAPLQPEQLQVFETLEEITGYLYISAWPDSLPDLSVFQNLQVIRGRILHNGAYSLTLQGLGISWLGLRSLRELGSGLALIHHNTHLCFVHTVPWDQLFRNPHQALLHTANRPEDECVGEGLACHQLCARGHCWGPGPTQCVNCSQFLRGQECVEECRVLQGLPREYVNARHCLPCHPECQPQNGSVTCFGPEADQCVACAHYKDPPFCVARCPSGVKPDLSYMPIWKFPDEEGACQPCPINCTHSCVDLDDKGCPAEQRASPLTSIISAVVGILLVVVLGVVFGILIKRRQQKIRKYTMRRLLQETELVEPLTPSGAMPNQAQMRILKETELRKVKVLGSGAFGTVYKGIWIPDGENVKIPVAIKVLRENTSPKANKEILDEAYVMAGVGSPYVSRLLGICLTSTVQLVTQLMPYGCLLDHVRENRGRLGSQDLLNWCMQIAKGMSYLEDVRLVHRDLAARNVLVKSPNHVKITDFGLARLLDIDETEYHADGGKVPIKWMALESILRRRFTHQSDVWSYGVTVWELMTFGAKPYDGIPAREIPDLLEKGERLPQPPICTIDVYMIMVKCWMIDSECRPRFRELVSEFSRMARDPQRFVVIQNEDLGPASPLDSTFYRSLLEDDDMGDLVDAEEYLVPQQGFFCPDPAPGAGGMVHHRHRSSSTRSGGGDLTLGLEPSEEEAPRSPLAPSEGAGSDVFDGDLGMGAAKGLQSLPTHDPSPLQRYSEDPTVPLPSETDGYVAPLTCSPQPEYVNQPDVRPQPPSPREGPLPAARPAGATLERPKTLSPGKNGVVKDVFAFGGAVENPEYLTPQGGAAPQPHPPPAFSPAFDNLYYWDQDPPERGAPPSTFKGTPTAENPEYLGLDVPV
# [3] = reduced viability of SK-BR-3 breast cancer cells – cell-based, 24 h, human, pilot screen (AID 572;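 active means viability at or below 10% of carrier control in both of two separate runs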;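 further: compound exposure lasted between 18 and 24 h rather than exactly 24 h; 100% = carrier-treated control wells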); details: SK-BR-3 viability, CellTiter-Glo luminescence, at 10 µM, stronger effect = lower value
# [4] = HUVEC growth inhibition – cell-based, human, primary screen (AID 575;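 active means viability at or below 30% in both replicate assays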;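 further: 100% = median of untreated cell wells with 0.1% DMSO on each plate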); details: HUVEC proliferation, CellTiter-Glo luminescence, 72 h; at 10 µM; stronger effect = lower value
# Procedure, shortened: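 System: primary human umbilical vein endothelial cells; Quantity: 1250 endothelial cells in each well; Buffer or medium: supplemented EBM, 2% fetal bovine serum; Doses: one dose, 10 µM final, 0.1% DMSO; Incubation: 72 h compound incubation; Technique: ATP-based CellTiter-Glo luminescent read; Evaluation: percent of median DMSO-control luminescence; Controls: vehicle and MePR control wells.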
# [5] = H69AR cell proliferation blockers – human, duplicate replicates, primary screen (AID 580;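 active means viability at or under a set limit in both replicates, limit being median viability minus 3 SD, cut at about 48% in these data, passing the limit was not always enough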;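 further: 100% = mean luminescence of untreated wells and 0% = no signal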); details: H69AR lung tumor cells viability, ATP luminescence, 72 h; at 10 µM; stronger effect = lower value
# [6] = MRP1 drug-resistance reversers in H69AR cells – cell-based, doxorubicin co-treatment, pilot screen (AID 601;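 active means viability loss from added drug above about 55%, and viability with drug at most 40%, in both replicates, limit read from the data, passing the limit was not always enough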); details: CellTiter-Glo, 72 h, at 10 µM; for differential viability (reversal): stronger effect = higher value
# [7] = yeast transport mutant growth inhibition pilot in 384-well plates, post-Golgi transport modulator project (AID 636; in the data active means inhibition above about 31%); details: absorbance 615 nm, about 18 h, stronger effect = higher value
# [8] = growth suppression of yeast trafficking mutant, preliminary HTS, modulators of trafficking downstream of Golgi apparatus project, 1536-format plate, OD 615 nm (AID 637); details: yeast transport mutant growth, absorbance 615 nm, 18 h; stronger effect = higher value
# [9] = H69AR cells + 2 uM doxorubicin, measured here: viability with 2 uM doxorubicin, stronger effect = lower value
# [10] = H69AR cells, compound alone cytotoxicity
Compound,viability [1] [%],Her2 level [2],viability [3],viability [4],viability [5],differential viability (reversal) ([6]; H69AR cells + 2 uM doxorubicin),"viability [6, 9] [%]","viability [6, 10] [%]",inhibition [7],inhibition [8]
CC(C(=O)N1CCCCC1)n1ncn2cccc2c1=O (stereo not given),93.5,93.5% (inactive),93.5% (inactive),94.2% (inactive),102% (inactive),17.3% (inactive),85.1,102,-1.58% (inactive),-2.91% (inactive)
COc1ccc(NC(=O)CN2CCN(CC(=O)Nc3cc(OC)cc(OC)c3)CC2)cc1,79,96.5% (inactive),79% (inactive),97.8% (inactive),83.1% (inactive),-5.3% (inactive),88.4,83.1,-3.77% (inactive),0.66% (inactive)
COc1ccccc1C(=O)Nc1ccc(S(=O)(=O)N2CCOCC2)cc1,104,104% (inactive),104% (inactive),92.9% (inactive),93.2% (inactive),-0.52% (inactive),93.7,93.2,-2.89% (inactive),4.59% (inactive)
O=S(=O)(NCCc1ccccc1F)c1cccc(S(=O)(=O)N2CCOCC2)c1,87,94.5% (inactive),87% (inactive),96.8% (inactive),97.5% (inactive),9.29% (inactive),88.2,97.5,-3.42% (inactive),3.77% (inactive)
CCCCC(CC)C(=O)Nc1ccc(Cl)cn1 (stereo not given),103,102% (inactive),103% (inactive),98.3% (inactive),94.3% (inactive),12.2% (inactive),82.1,94.3,-5.47% (inactive),1.97% (inactive)
COCCN(CC(=O)NC1CCCCC1)C(=O)CSc1nc2ccccc2o1,98,96% (inactive),98% (inactive),90.8% (inactive),97.6% (inactive),4.13% (inactive),93.5,97.6,-0.39% (inactive),-5.24% (inactive)
O=C(C(c1ccccc1)c1ccccc1)N1CCN(Cc2ccccn2)CC1,81,112% (inactive),81% (inactive),84.7% (inactive),93.4% (inactive),-0.39% (inactive),93.8,93.4,-1.03% (inactive),-5.83% (inactive)
CCOC(=O)C1CCN(c2c(NCCCN(CC)c3ccccc3)c(=O)c2=O)CC1,83.5,86.5% (inactive),83.5% (inactive),91.9% (inactive),81.1% (inactive),8.21% (inactive),72.9,81.1,-1.18% (inactive),0.18% (inactive)
CCN(CC(=O)Nc1ccc(S(N)(=O)=O)cc1)S(=O)(=O)c1cc(C)ccc1OC,76.5,105% (inactive),76.5% (inactive),109% (inactive),114% (inactive),14.4% (inactive),99.2,114,-3.55% (inactive),-1.67% (inactive)
O=C(Nc1ccc(F)cc1)c1cccc2c1C(=O)N(Cc1ccccn1)C2,95.5,90% (inactive),95.5% (inactive),87.5% (inactive),96% (inactive),16.1% (inactive),79.9,96,-0.92% (inactive),-3.06% (inactive)
COc1cccc(NC(=O)COC(=O)c2ccco2)c1,112,94% (inactive),112% (inactive),97.6% (inactive),83.8% (inactive),2.71% (inactive),81.1,83.8,-6.8% (inactive),-1.27% (inactive)
COc1ccc(NCc2nnc(SCC(=O)Nc3cc(C)cc(C)c3)o2)cc1,112,90.5% (inactive),112% (inactive),70% (inactive),81.9% (inactive),-3.66% (inactive),85.6,81.9,-6.53% (inactive),-1.64% (inactive)
COc1ccccc1C1CC(c2ccc(C)cc2)Nc2ncnn21 (stereo not given),107,116% (inactive),107% (inactive),108% (inactive),102% (inactive),-16% (inactive),118,102,4.67% (inactive),-3.17% (inactive)
COc1ccc(-n2c(=O)c3c4c(sc3n3c(C)nnc23)CCCC4)cc1,78.5,94% (inactive),78.5% (inactive),101% (inactive),96.5% (inactive),15.6% (inactive),80.9,96.5,0.13% (inactive),-5.33% (inactive)
C=CCN1C(=O)C2(C(C#N)=C(N)Oc3n[nH]c(CCC)c32)c2ccccc21 (stereo not given),108,103% (inactive),108% (inactive),100% (inactive),87.8% (inactive),2.95% (inactive),84.8,87.8,-4.55% (inactive),0% (inactive)
CCCOc1ccccc1NC(=O)c1c(-c2ccccc2)noc1C,84.5,92% (inactive),84.5% (inactive),79.7% (inactive),89% (inactive),7.04% (inactive),82,89,1.67% (inactive),5% (inactive)
COc1ccc(OC)c(CNC(=O)COc2cc(=O)n(C)c3ccccc23)c1,82,86.5% (inactive),82% (inactive),105% (inactive),88% (inactive),2.97% (inactive),85,88,2.31% (inactive),-4.67% (inactive)
COC(=O)COc1ccc(S(=O)(=O)NCCC2=CCCCC2)cc1,99,83.5% (inactive),99% (inactive),10.6% (active),95% (inactive),-3.67% (inactive),98.7,95,0% (inactive),-1.13% (inactive)
O=C(Nc1cccc(O)c1)c1ccccc1,93,123% (inactive),93% (inactive),78% (inactive),95.2% (inactive),-7.51% (inactive),103,95.2,-5% (inactive),-7.05% (inactive)
c1cnn(-c2cc(N3CCOCC3)ncn2)c1,70,117% (inactive),70% (inactive),90.2% (inactive),93% (inactive),7.52% (inactive),85.5,93,4.47% (inactive),21.6% (inactive)
COCCOc1nc2ccccc2nc1C,126,94% (inactive),126% (inactive),88.4% (inactive),87.6% (inactive),0.7% (inactive),86.9,87.6,-3.55% (inactive),4.19% (inactive)
O=C(NCc1ccco1)c1csc(Nc2ccccc2Cl)n1,70.5,97.5% (inactive),70.5% (inactive),60.5% (inactive),78.2% (inactive),-1.24% (inactive),79.4,78.2,-8.24% (inactive),-5.25% (inactive)
COc1ccc(S(=O)(=O)n2nc(OC(=O)c3ccc(C)cc3)cc2N)cc1,92.5,72% (inactive),92.5% (inactive),91.6% (inactive),97.7% (inactive),-7.45% (inactive),105,97.7,-4.47% (inactive),-5.67% (inactive)
Cc1cccc2sc(NC(=O)CN(C)S(=O)(=O)c3cccs3)nc12,76.5,125% (inactive),76.5% (inactive),48.8% (inactive),92% (inactive),-0.425% (inactive),92.5,92,0.39% (inactive),-6.33% (inactive)
Cc1ccc(C(C(=O)NC(C)(C)C)N(C(=O)c2csnn2)c2cccc(F)c2)o1 (stereo not given),83.5,97% (inactive),83.5% (inactive),103% (inactive),92.8% (inactive),1.6% (inactive),91.2,92.8,-3.6% (inactive),24.4% (inactive)
CSc1ccccc1N=CC1=C(O)CC(C)(C)CC1=O,118,96% (inactive),118% (inactive),67.1% (inactive),89.2% (inactive),-0.87% (inactive),90.1,89.2,-4.94% (inactive),-3.28% (inactive)
COC(=O)C1=C(C)NC(=O)C1(Nc1ccc(Cl)cn1)C(F)(F)F (stereo not given),90.5,83.5% (inactive),90.5% (inactive),103% (inactive),96.5% (inactive),-1.2% (inactive),97.7,96.5,-3.59% (inactive),-5.17% (inactive)
COCCn1c(SCC(=O)Nc2cccc(OC)c2)nnc1-c1ccccc1,101,99.5% (inactive),101% (inactive),90.1% (inactive),103% (inactive),6.8% (inactive),96.6,103,-3.51% (inactive),4.43% (inactive)

# From PubChem BioAssay
